Results from PubChem BioAssay.
Unmarked numbers belong to inactive results. Inconclusive results are not listed. Calls of active or inactive are those of the source.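 Rule for the calls, unless noted: active = viability increase at or above a cutoff of the median across tested compounds plus 3 SD (cut at about 8.5% in these data, passing the limit was not always enough); inconclusive = some gains above the cutoff, reason not given; inactive = the rest.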

Columns and labels:
[1] = S. cerevisiae growth inhibition in permissive medium (OD615), pilot counter-assay for S. cerevisiae lifespan shortening project, permissive growth control (AID 705;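 active = growth inhibition above 25% in both replicates, a cutoff set 3 SD above the mean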); conditions: OD615, 24 h, at 10 µM, hits give high values
In short: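 System: Engineered DeaD yeast | Buffer or medium: SC raffinose/galactose permissive medium | Doses: 10 µM single dose, 0.25% DMSO | Times: 24 h exposure, 30 °C | Measured by: OD615 turbidity read | Read-out: Yeast growth inhibition indicated by reduced 24 h OD615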

[2] = S. cerevisiae growth inhibition in restrictive medium, OD615, pilot screen, restrictive growth control, yeast lifespan reduction project (AID 706;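 active = growth inhibition above a set limit, 3 SD over mean compound inhibition, in both replicates, cut at about 43% in these data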;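 note: modified DeaD lifespan yeast strain shifted to restrictive glucose medium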); conditions: OD615, 48 h, at 10 µM, hits give high values
In short: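 Assay system: engineered S. cerevisiae DeaD strain; Buffer or medium: CSMM-D glucose medium; Dosing: 10 µM compound, 0.25% DMSO; Times: cell pre-growth 4 h, compound exposure 48 h, 30 °C; Detection: absorbance (optical density) measured at 615 nm.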

[3] = doxorubicin toxicity protection in MRP-1 cells – H69AR cells, CellTiter-Glo, duplicate, MRP-1 activator project, pilot screen (AID 807); conditions: H69AR viability with doxorubicin, CellTiter-Glo luminescence; at 10 µM; hits give high values;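 note: compound pretreatment 18-22 h then 72 h combined with doxorubicin; 0% = doxorubicin alone and 100% = vehicle without doxorubicin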
[4] = viability of HCT116 without oncogenic beta-catenin – human colon tumor cells, pilot screen (AID 823;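 active = cell viability at or below a set limit in both duplicate runs, the limit being the all-compound median minus 4 SD, cut at about 23% in these data, passing the limit was not always enough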;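 note: 0% = wells killed by 20 µM Hyamine and 100% = untreated DMSO cell wells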); conditions: HCT116 beta-catenin knockout viability, CellTiter-Glo, 60 h; at 10 µM; hits give low values
[5] = viability of PTEN-null HCT116 cells – cell-based, HCT116 clonal line, CellTiter-Glo, pilot screen (AID 824;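 active = viability at or below 27.92% in each of two runs, the all-compound median minus 4 SD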;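 note: 0% = 20 µM Hyamine control and 100% = vehicle cell control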); conditions: HCT116 PTEN-deleted viability, 60 h, at 10 µM, hits give low values
[6] = RAM pathway blockade in budding yeast – dse1pr::URA3 reporter, 5-FOA selection, pilot screen (AID 869;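 active = inhibition over a set limit, the all-compound mean plus 3 SD, in both replicate runs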;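 note: 0% = DMSO wells with no growth and 100% = 10 µM 1-NA-PP1 with full growth; RAM network block rescues cells from 5-FOA so hits raise OD615 growth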); conditions: S. cerevisiae dse1pr::URA3 5-FOA growth, OD615, 2 d; at 10 µM; hits give high values; strain carries analog-sensitive mutant Cbk1 kinase
[7] = RAM signaling pathway blockade in yeast – S. cerevisiae, Pdr1DBD-CYC8 efflux-inhibited sensitized strain, primary screen (AID 1298;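 active = RAM network inhibition above 8.4% in each of two replicates, 3 SD over the compound average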;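 note: 0% = DMSO untreated cells without growth and 100% = 10 µM 1-NA-PP1 full growth; higher means more yeast growth rescued from 5-FOA killing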); conditions: S. cerevisiae cbk1-as DSE1-URA3 strain, 5-FOA growth OD615, 2 d; at 50 µM; hits give high values

Row | SMILES | growth inhibition [1] [%] | growth inhibition [2] [%] | viability increase [3] [%] | viability [4] | viability [5] | inhibition [6] [%] | RAM network inhibition [7] [%]
1 | CCOc1ccc(NC(=O)N2CCC(n3c(=O)[nH]c4ccccc43)CC2)cc1 | -13.3 | -22 | 6.11 | 83.2% | 84.2% | 1.9 | 2.37
2 | O=C(CN1C2=NCCCN2c2ccccc21)c1cccs1 | 1.83 | -10.1 | -3.27 | 95.7% | 92.1% | 0.695 | 4.72
3 | COc1ccc(C)cc1NC(=O)CN1C(=O)c2ccccc2S1(=O)=O | 6.31 | 10.8 | -2.12 | 102% | 94.4% | 3.04 | 4.58
4 | COc1ccc(N(C)S(=O)(=O)c2cccc(C(=O)NC3=NCCS3)c2)cc1 | -4.93 | -1.7 | -1.55 | 91.6% | 89.8% | 1.13 | 2.28
5 | Cc1ccc2oc(=O)c3cnn(CC(=O)N4CCN(c5ccccn5)CC4)c3c2c1 | -7.07 | -17.7 | -1.28 | 91.8% | 87.6% | 1.41 | -0.31
6 | CNc1ccc(OC(F)F)cc1C(=O)c1ccccc1 | 12.9 | -4.32 | -2.34 | 89.8% | 92.9% | 0.685 | 2.22
7 | O=C(Oc1ccccc1)c1cccc(N2C(=O)CCC2=O)c1 | -1.76 | 0.85 | -1.06 | 105% | 105% | 1.27 | 1.74
8 | CCN1CCN(C(c2ccccc2)c2sc3nc(C)nn3c2O)CC1 (stereo unspecified) | 0.24 | 1.3 | -1.49 | 102% | 101% | 1.31 | 5.66
9 | CCOc1ccc(N(CC(=O)N2CCN(c3ccccc3)CC2)S(=O)(=O)c2c(C)noc2C)cc1 | 1.67 | -1.08 | -5.76 | 76.4% | 67.7% | 1.49 | 1.85
10 | N#Cc1nc(COc2ccccc2F)oc1NCc1ccc(F)cc1 | -5.23 | 6.15 | -4.08 | 92.1% | 90.7% | 0.39 | 8.3
11 | COc1ccc(-c2c(C)oc3c(CN4CCCCC4C)c(O)ccc3c2=O)cc1OC (stereo unspecified) | -13.7 | -7.48 | -9.18 | 103% | 97.5% | 1.71 | 4.01
12 | Cc1ccnc(SCCn2c(N3CCN(c4ccccc4)CC3)nc3c2c(=O)[nH]c(=O)n3C)n1 | -8.81 | 5.83 | -3.59 | 89.4% | 76.8% | 2.09 | 4.01
13 | COCCn1c(=O)[nH]c2cc(C(=O)NCCN3CCN(c4ccccc4)CC3)ccc2c1=O | -5.1 | 7.77 | -0.22 | 92.5% | 93.2% | 1.11 | 3.35
14 | CCc1ccc(-c2nc(C(N)=O)c3[nH]c(=O)n(-c4ccccc4OC)c3n2)cc1 | -5.67 | -2.13 | -8.43 | 15.6% (active) | 24% (active) | 2.18 | 10.7
15 | Cc1ccccc1-n1c(Cn2c(=O)sc3ccccc32)nnc1SCC(=O)N1CCOCC1 | -5.92 | -11.6 | -1.91 | 102% | 100% | 1.56 | 1.01
16 | COc1cccc(-n2c(Cc3cc(=O)[nH]c(=O)[nH]3)nnc2SCC(=O)Nc2ccccc2)c1 | -5.92 | -2.63 | -0.3 | 107% | 97.8% | 1.61 | 0.67
17 | OC(CN1C2=NCCCN2c2ccccc21)c1ccc(Cl)cc1 (stereo unspecified) | -8.91 | 2.81 | -4.02 | 73.8% | 76.1% | 1.26 | 3.02
18 | COc1ccccc1N1C(=O)C2CC=CC(C)C2C1=O (stereo unspecified) | -0.615 | 2.32 | -0.91 | 89.4% | 94% | 0.52 | 2.25
19 | CC(=O)Oc1c2occc2cc2ccc(=O)oc12 | -10.4 | -1.74 | -2.14 | 92.7% | 90.5% | 0.425 | -1.95
20 | CC1=C(C(=O)Nc2ccccc2)C(c2ccco2)C(C#N)=C(SCc2ccccc2)N1 (stereo unspecified) | 9 | 14.5 | -7.63 | 11.8% (active) | 9.06% (active) | 3.18 | 3.38
21 | CCOC(=O)c1c(NC(=O)c2cccs2)sc2c1CCCC2 | -6.96 | -21.1 | -4.82 | 101% | 83.5% | 3.56 | 8
22 | COc1ccccc1N1CCN(C(=O)CCc2ccc(S(=O)(=O)NC(C)C)cc2)CC1 | -12.7 | -19.8 | -2.97 | 97.6% | 102% | 0.85 | 4.61
23 | CC(=O)c1ccc(C(=O)Nc2ccc(N3CCOCC3)cc2)cc1 | -0.45 | 2.98 | 3.45 | 98.5% | 99.6% | 0.45 | 2.61
24 | CN(C)Cc1cc(C(C)(C)C)c(O)c(C(C)(C)C)c1 | -3.78 | -4.33 | -2.61 | 97.2% | 101% | 0.92 | 5.72

Row | SMILES | growth inhibition [1] [%] | growth inhibition [2] [%] | viability increase [3] [%] | viability [4] | viability [5] | inhibition [6] [%] | RAM network inhibition [7] [%]
25 | CC(=O)n1c2ccccc2c2c1c1ccccc1n2C | 10.6 | 3.17 | -4.83 | 96% | 82.6% | 2.49 | 2
26 | Cc1ccc(F)c(NC(=O)C2CCCCC2C(=O)O)c1 (stereo unspecified) | 1.12 | -20.6 | -2.22 | 90.7% | 94% | 0.145 | 2.88
27 | Cc1nc2c3ccccc3n(CC#N)c(=O)n2n1 | -11.8 | -5.63 | -3.78 | 99.9% | 95.8% | 2.66 | 0.21
28 | Cc1csc2nc(CNS(=O)(=O)N(C)C)cn12 | 4.64 | 19.6 | -3.46 | 95.2% | 99.1% | 0.875 | 0.05
29 | CC(CNC(=O)c1ccc(Br)o1)NC(=O)c1ccc(Br)o1 (stereo unspecified) | -0.8 | 2.43 | -0.71 | 99% | 97.8% | 1.46 | 1.17
30 | CCOC(=O)C1=C(C)NC(=O)NC1c1ccc(N(C)C)cc1 (stereo unspecified) | -12.3 | -5.65 | -2.7 | 96.9% | 92.9% | 2.35 | 5.85
31 | O=C(CSc1cn(CCNC(=O)c2ccccc2)c2ccccc12)NCc1ccco1 | -4.76 | -10.4 | -5.29 | 84.1% | 84.3% | 0.64 | 5.98
32 | COc1ccccc1N(CC(=O)Nc1ccc2c(c1)OCO2)S(=O)(=O)c1ccccc1 | -5.44 | -18.2 | -0.47 | 73.7% | 84% | 0.8 | 8.21
33 | CCN1CCN(CC(=O)Nc2ccc3c(c2)OCO3)C(=O)C1=O | -18.6 | -4.2 | -0.45 | 101% | 100% | 0.7 | 6.72
34 | CC1=Nc2ccc(C)cc2N(Cc2ccccc2)C(=O)C1 | -10.2 | -5.19 | 0.47 | 101% | 93.8% | 0.545 | 2.83
35 | O=C(NCCCNCc1ccccc1)c1ccc(/C=N/O)nc1 | -8.54 | -12.5 | -1.94 | 93.2% | 97.9% | 1.73 | 3.09
36 | Cc1cccc(CSc2nnc(-c3ccccn3)n2N)c1 | -6.39 | 14.2 | -2.01 | 103% | 94.4% | 0.655 | 0.89
37 | NC(=O)c1nc(C2CCCCC2)nc2c1[nH]c(=O)n2-c1ccc(F)cc1 | -13.1 | -17.8 | -3.71 | 87.4% | 86% | 1.69 | 5.24
38 | Cc1onc(-c2ccccc2Cl)c1C(=O)N(C)C1CCCCC1 | -18.5 | -9.2 | -2.42 | 46.5% | 63.2% | -0.15 | 2.15
39 | CCOC(=O)N1CCC(NC(=O)c2ccc(CS(=O)(=O)c3ccccc3C)o2)CC1 | -9.38 | -19.7 | -0.86 | 106% | 98.5% | -0.185 | 7.2
40 | CCOC(=O)N1CCN(c2c(NCc3ccccn3)c(=O)c2=O)CC1 | 8.16 | 18.2 | -1.44 | 103% | 96% | 1.28 | 1.45
41 | CCCC(=O)N1CCN(C2=NS(=O)(=O)c3ccccc32)CC1 | -0.28 | 12.9 | -0.68 | 103% | 98.5% | -0.175 | 3.82
42 | O=C(Nc1ccon1)c1cccc(C(F)(F)F)c1 | -9.21 | -5.36 | 2.41 | 104% | 101% | 0.075 | 0.62
43 | COc1cccc(-c2cc(N)nn2C(=O)Nc2ccc(Cl)cc2)c1 | -15.4 | -29.3 | -2.28 | 105% | 90.7% | -0.025 | 0.22
44 | CCOc1cccc(C2c3c(oc4ccccc4c3=O)C(=O)N2c2ccccn2)c1 (stereo unspecified) | -1.86 | -9.72 | -2.2 | 95.6% | 93.9% | 0 | 2.56
45 | CCCCCn1c(=O)[nH]c2cc(C(=O)O)ccc2c1=O | -13.9 | -12.1 | -1.3 | 102% | 90.7% | 1.91 | 2.2
46 | COCCOC(=O)C1=C(C)NC(=O)NC1c1ccc(OC(=O)c2ccco2)c(OC)c1 (stereo unspecified) | 7.03 | -14.5 | -2.68 | 97.8% | 92.7% | 2.5 | 4.12
47 | COc1cccc(C(=O)Nc2cc(=O)n(C)c(=O)n2C)c1OC | -1.72 | -6.04 | -2.46 | 105% | 98.8% | 1.94 | 1.14
48 | O=C(Oc1ccccc1)N1CCN(c2ccc(F)cc2)CC1 | -11.1 | -5.32 | 1.92 | 95.8% | 85.5% | 0.665 | 5.1
